Experimental data published in ChEMBL document CHEMBL5113474, “Triazole-substituted phenylboronic acids as tunable lead inhibitors of KPC-2 antibiotic resistance” (Eur J Med Chem, 2022).
Converted amounts (≈) assume the structure as drawn. Each block holds one molecule with its values, some of them ahead of it. The source made the active and inactive calls. The rule behind the calls is not given here.

What was measured:
[1] = test system: Escherichia coli; assay: microbe, parasite or virus in culture; type: functional; details: BL21 (DE3), dose 50 µg/ml, time 16-20 hrs
[2] = test system: Escherichia coli; assay: microbe, parasite or virus in culture; type: functional; details: BL21 (DE3), dose 5 µg/ml, time 16-20 hrs
[3] = test system: Escherichia coli; assay: Potentiation of cefotaxime induced antibacterial activity against Escherichia coli expressing CMY-4/TEM-1 assessed as cefotaxime MIC at 5 ug/ml incubated for 16 to 20 hrs by microdilution method; type: functional; details: dose 5 µg/ml, time 16-20 hrs
Summary of the method: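 Cefotaxime MIC re-measured with the boronic acid inhibitor held at a fixed 5 μg/mL, lowered from an earlier 50 μg/ml fixed-dose combination; MICs interpreted against CLSI susceptibility categories.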

[4] = test system: Bacteria; assay: Inhibition of bacterial beta-lactamase KPC-2 expressed in Escherichia coli BL21 (DE3) using nitrocefin as substrate at 1 uM by spectrophotometric analysis relative to control
Summary of the method: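 Purified recombinant KPC-2 tested against the chromogenic β-lactam nitrocefin at 1 µM inhibitor. Hydrolysis was followed as the rise in absorbance at 482 nm (ε482 = 17,400 M-1 cm-1). Activity is expressed as percent inhibition relative to an uninhibited control.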

[5] = test system: Escherichia coli; assay: Antibacterial activity against Escherichia coli NCTC10418; type: functional
[6] = Cytotoxicity against HEK293 cells assessed as cell viability at 5 to 50 ug/ml incubated for 24 hrs in presence of cefotaxime by MTT assay relative to control; details: human, at 5 to 50 µg/mL
[7] = Cytotoxicity against HEK293 cells assessed as cell viability at 5 to 50 ug/ml incubated for 24 hrs by MTT assay relative to control; details: human, at 5 to 50 µg/mL
[8] = physchem; details: 0.1 M phosphate buffer, pH 4.3
[9] = test system: Escherichia coli; type: functional, BL21 (DE3); details: time 16-18 hrs
[10] = Inhibition of bacterial beta-lactamase KPC-2 expressed in Escherichia coli BL21 (DE3) using nitrocefin as substrate assessed as inhibition constant by Cheng-Prusoff equation analysis; set-up: species or system Bacteria
[11] = test system: Escherichia coli; assay: microbe, parasite or virus in culture; type: functional; details: BL21 (DE3), dose 5 µg/ml, time 16-20 hrs; remark: listed apart in the source
[12] = test system: Escherichia coli; assay: microbe, parasite or virus in culture; type: functional; details: BL21 (DE3), dose 50 µg/ml, time 16-20 hrs; remark: listed apart in the source
[13] = Inhibition of beta-lactamase CTX-M (unknown origin); set-up: species or system Bacteria
[14] = Inhibition of beta-lactamase TEM-1 (unknown origin); set-up: species or system Bacteria
[15] = Inhibition of class C […]beta-lactamase AmpC (unknown origin); set-up: species or system Bacteria
[16] = Inhibition of Metallo-beta-lactamase VIM-1 (unknown origin); set-up: species or system Bacteria
[17] = Inhibition of beta-lactamase OXA (unknown origin); set-up: species or system Bacteria
[18] = physchem; details: 0.1 M phosphate buffer
[19] = test system: Klebsiella pneumoniae; assay: Antibacterial activity against Klebsiella pneumoniae harboring OXA-48 assessed as bacterial growth inhibition incubated for 16 to 20 hrs by microdilution method; type: functional; details: time 16-20 hrs
[20] = Solubility of the compound at 0.1 mM in 0.1 M phosphate buffer; type: physicochemical; details: 100 µM
[21] = Inhibition of beta-lactamase PDC-3 (unknown origin); set-up: species or system Bacteria
[22] = Inhibition of beta-lactamase P99 (unknown origin); set-up: species or system Bacteria
[23] = Inhibition of beta-lactamase KPC-2 (unknown origin); set-up: species or system Bacteria
[24] = Inhibition of beta-lactamase SHV-12 (unknown origin); set-up: species or system Bacteria
[25] = test system: Proteus mirabilis; assay: Antibacterial activity against Proteus mirabilis producing CTX-M-14/CMY-2 assessed as bacterial growth inhibition incubated for 16 to 20 hrs by microdilution method; type: functional; details: time 16-20 hrs
[26] = test system: Escherichia coli; assay: Antibacterial activity against Escherichia coli expressing CMY-4/TEM-1 assessed as bacterial growth inhibition at 0.06 to 64 ug/ml incubated for 16 to 20 hrs by microdilution method; type: functional, organism-based; details: dose 0.06-64 µg/ml, time lower […], time upper 20.0 hrs

MIC [1]: ≤ 0.06 µg/mL
MIC [2]: 4 µg/mL (≈ 13 µM)
MIC [3]: 0.12 µg/mL
inhibition [4]: 21%
MIC [5]: > 64 µg/mL
pKa at 100 µM [8]: 6.27
Ki [10]: 1840 nM
MIC [11]: ≤ 0.06 µg/mL
MIC [12]: ≤ 0.06 µg/mL
Structure (SMILES): OB(O)c1cc(-n2cc(-c3ccsc3)nn2)c(F)cc1F
viability at 24 h [6]: > 80%
viability at 24 h [7]: > 80%
inhibition zone (IZ) [9]: 28.8 mm

IC50 [14]: 8.1 nM
IC50 [15]: 270 nM
IC50 [16]: 61 nM
IC50 [17]: 2000 nM
Structure (SMILES): NCc1ccc(C(=O)NC2Cc3cccc(C(=O)O)c3OB2O)cc1 (stereo not drawn)

Ki [10]: 5900 nM
solubility [20]: Insoluble
Structure (SMILES): OB(O)c1cc(-n2cc(-c3ccsc3)nn2)cc(F)c1F
inhibition zone (IZ) [9]: 19.8 mm

Ki [21]: 8 nM
Ki [22]: 14 nM
IC50 [23]: 40 nM
IC50 [24]: 140 nM
Structure (SMILES): O=C(Cc1cccs1)N[C@@H](Cn1cc(-c2cccc(C(=O)O)c2)nn1)B(O)O

Further lines, the molecule ahead of its results:

Structure (SMILES): CC(C)(O/N=C(/C(=O)NCB(O)O)c1cnc(N)s1)C(=O)O
Ki [13]: 4 nM

Structure (SMILES): O=[N+]([O-])c1ccc(F)c(B(O)O)c1
pKa [18]: 6
pKa at 100 µM [8]: 6.03
inhibition zone (IZ) [9]: 30.5 mm

Structure (SMILES): CO/N=C(\C(=O)N[C@@H]1C(=O)N2C(C(=O)O)=C(COC(C)=O)CS[C@H]12)c1csc(N)n1 [CEFOTAXIME]
MIC [19]: 2 µg/mL (≈ 4.39 µM)

Structure (SMILES): C[C@@H](O)[C@H]1C(=O)N2C(C(=O)O)=C(S[C@@H]3CN[C@H](C(=O)N(C)C)C3)[C@H](C)[C@H]12 [MEROPENEM]
MIC [19]: 0.5 µg/mL (≈ 1.3 µM)
MIC [25]: 0.25 µg/mL (≈ 0.652 µM)
Activity [26]: Active

Structure (SMILES): O=C(O)c1cccc2c1OB(O)C(NC(=O)C1CCCCC1)C2 (stereo not drawn)
IC50 [14]: 2.6 nM
IC50 [15]: 68 nM
IC50 [16]: 1000 nM
IC50 [17]: 220 nM

Structure (SMILES): O=C(Cc1cccs1)N[C@H](B(O)O)c1cccc(C(=O)O)c1
Ki [15]: 1 nM
IC50 [23]: 60 nM
IC50 [24]: 40 nM
